From ChEMBL document CHEMBL1156993, “Benzyl prolinate derivatives as novel selective KCC2 blockers” (Bioorg Med Chem Lett, 2010) come the findings set out here.

Series [1] has as its system Mus musculus. As to the kind of experiment: Anticonvulsant activity in audiogenic mouse epilepsy model assessed as inhibition of sound-induced wild running phase of seizure up to 75 mg/kg, ip pretreated 5 mins before acoustic stimulation. The class given is functional, organism-based. Also on record: dose 75 mg/kg. An outline of the steps:
(§1)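 Mice are pre-selected as responders in a first acoustic challenge (85 dB, 30 s). Wild running, clonic and tonic phases are scored. The next day, compound is given ip 5 min before the same stimulus. The proportion of mice protected against each of the three phases is calculated per group, with N = 10 per dose.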

In series [2] the test system is Mus musculus. In words: Anticonvulsant activity in audiogenic mouse epilepsy model assessed as inhibition of sound-induced clonic phase of seizure up to 75 mg/kg, ip pretreated 5 mins before acoustic stimulation. The class given is functional, organism-based. On the set-up: dose 75 mg/kg. An outline of the steps: as §1
The test system of series [3] is Mus musculus. As to the kind of experiment: Anticonvulsant activity in audiogenic mouse epilepsy model assessed as inhibition of sound-induced tonic convulsion phase of seizure up to 75 mg/kg, ip pretreated 5 mins before acoustic stimulation. The class given is functional, organism-based. On the set-up: dose 75 mg/kg. In short, it runs like this: as §1
A short description of series [4]: Intrinsic clearance in rat microsomes assessed per mg of protein. The class given is ADME, Microsome.
Series [5] addresses T1, Solute carrier family 12 member 5 (Rattus norvegicus, UniProt Q63633).
T1 sequence (Q63633 whole entry): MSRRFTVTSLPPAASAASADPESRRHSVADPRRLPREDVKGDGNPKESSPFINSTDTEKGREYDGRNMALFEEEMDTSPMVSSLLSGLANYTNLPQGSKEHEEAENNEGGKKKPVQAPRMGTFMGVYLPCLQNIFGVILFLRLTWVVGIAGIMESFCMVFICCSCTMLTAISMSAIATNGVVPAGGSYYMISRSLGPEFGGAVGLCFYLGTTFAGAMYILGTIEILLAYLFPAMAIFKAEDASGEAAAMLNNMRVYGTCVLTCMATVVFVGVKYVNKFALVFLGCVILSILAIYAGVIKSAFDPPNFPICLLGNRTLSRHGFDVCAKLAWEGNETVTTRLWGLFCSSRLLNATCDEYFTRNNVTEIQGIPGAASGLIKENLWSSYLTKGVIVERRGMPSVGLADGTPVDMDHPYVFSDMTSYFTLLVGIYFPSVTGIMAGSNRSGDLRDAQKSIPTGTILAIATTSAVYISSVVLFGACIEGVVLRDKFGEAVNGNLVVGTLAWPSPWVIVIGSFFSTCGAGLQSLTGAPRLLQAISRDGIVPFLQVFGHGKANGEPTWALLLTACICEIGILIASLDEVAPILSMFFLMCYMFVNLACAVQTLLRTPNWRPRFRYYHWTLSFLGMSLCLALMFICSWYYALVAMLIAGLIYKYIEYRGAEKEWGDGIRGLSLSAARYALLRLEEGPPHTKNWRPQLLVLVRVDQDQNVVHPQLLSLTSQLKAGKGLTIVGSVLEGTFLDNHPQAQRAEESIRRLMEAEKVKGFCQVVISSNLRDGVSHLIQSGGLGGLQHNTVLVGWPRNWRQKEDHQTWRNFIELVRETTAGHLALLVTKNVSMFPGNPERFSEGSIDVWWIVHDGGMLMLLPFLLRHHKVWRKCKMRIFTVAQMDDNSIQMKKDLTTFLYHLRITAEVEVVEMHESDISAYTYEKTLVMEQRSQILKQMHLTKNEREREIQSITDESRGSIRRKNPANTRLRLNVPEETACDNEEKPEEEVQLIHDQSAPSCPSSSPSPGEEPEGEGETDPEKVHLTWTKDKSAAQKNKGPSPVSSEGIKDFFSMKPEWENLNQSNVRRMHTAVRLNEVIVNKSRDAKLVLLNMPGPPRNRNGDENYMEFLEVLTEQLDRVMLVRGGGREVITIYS
In words: Antagonist activity of rat KCC2 transporter expressed in human SK-Hep cells assessed as inhibition of N-ethylmaleimide-mediated Rb+ influx after 10 mins by atomic absorption spectroscopy. The class given is functional, cell-based. An outline of the steps: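 Rat KCC2 stably expressed in a selected clone. The co-transporter is activated with N-ethylmaleimide in the presence of the test compound, and Rb+ influx is started by adding 5 mM RbCl to the extracellular medium. Influx is stopped after 10 min by repeated washes. Intracellular Rb+ is measured by atomic absorption spectroscopy, and IC50 is reported.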

A short description of series [6]: Antagonist activity to dog NKCC1 transporter expressed in MDCK cells assessed as inhibition of Cl- free medium-stimulated Rb+ influx at 100 uM after 45 mins by atomic absorption spectroscopy. The class given is functional, Canis lupus familiaris. Particulars: for inhibition at 100 µM: Canis lupus familiaris, MDCK, 0.75 h. An outline of the steps:
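MDCK cells express endogenous canine NKCC1. NKCC1 is activated by incubating the cells for 2 h in Cl−-free medium. Rb+ influx is then stimulated for 45 min by adding 20 mM RbCl to the extracellular solution. Intracellular Rb+ is quantified by atomic absorption spectroscopy, and results are given as percent inhibition.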

A short description of series [7]: Aqueous solubility in PBS buffer at pH 7.4. The class given is physicochemical.
Series [8] is described as follows: Intrinsic clearance in rat hepatocytes assessed per 10^6 cells.
Series [9] is described as follows: Cmax in Wistar rat at 6 mg/kg, po. The class given is ADME, organism-based. On the set-up: dose 6 mg/kg, route oral. To be noted: in vivo. In short, it runs like this:
(§2)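 Male Wistar rats are dosed at 1 mg/kg iv for half-life and clearance, and at 6 mg/kg po for AUC, Cmax and oral bioavailability.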

Series [10] is described as follows: Clearance in Wistar rat at 1 mg/kg, iv. The class given is ADME, organism-based. Also on record: dose 1 mg/kg, route intravenous. To be noted: in vivo. An outline of the steps: as §2
Series [11] can be described thus: Half life in Wistar rat at 1 mg/kg, iv. The class given is ADME, organism-based. Also on record: dose 1 mg/kg, route intravenous. Particulars: in vivo. An outline of the steps:
as §2

Series [12] in a line: Apparent permeability across human Caco-2 cells. The class given is ADME, cell-based. For orientation: Caco-2 monolayers are a common model of the intestinal barrier.
A short description of series [13]: AUC in Wistar rat at 6 mg/kg, po. The class given is ADME, organism-based. Also on record: dose 6 mg/kg, route oral. Particulars: plasma. An outline of the steps:
as §2

A short description of series [14]: Oral bioavailability in Wistar rat at 6 mg/kg. The class given is ADME, organism-based. Particulars: in vivo. An outline of the steps:
as §2

For another series, the target named is CYP2D6 (Homo sapiens, UniProt P10635). In words: Inhibition of human CYP2D6 at 50 uM. The class given is ADME.
Sequence of CYP2D6 (P10635 whole entry): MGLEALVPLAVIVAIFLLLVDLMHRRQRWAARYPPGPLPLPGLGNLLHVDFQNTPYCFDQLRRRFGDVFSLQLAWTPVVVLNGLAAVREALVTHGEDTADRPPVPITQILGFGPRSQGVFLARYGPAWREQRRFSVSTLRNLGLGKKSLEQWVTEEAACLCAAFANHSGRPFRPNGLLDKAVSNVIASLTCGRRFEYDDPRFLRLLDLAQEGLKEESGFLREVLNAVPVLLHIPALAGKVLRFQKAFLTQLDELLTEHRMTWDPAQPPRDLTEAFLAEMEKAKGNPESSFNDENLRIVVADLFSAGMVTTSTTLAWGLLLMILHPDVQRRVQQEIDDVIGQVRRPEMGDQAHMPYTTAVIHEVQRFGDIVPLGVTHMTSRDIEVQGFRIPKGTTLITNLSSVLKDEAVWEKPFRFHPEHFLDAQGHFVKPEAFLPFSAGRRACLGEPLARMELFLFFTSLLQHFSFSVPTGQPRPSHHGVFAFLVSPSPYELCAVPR
In a further series the target is CYP3A4 (Homo sapiens, UniProt P08684). As to the kind of experiment: Inhibition of human CYP3A4 at 50 uM. The class given is ADME.
Sequence of CYP3A4 (P08684 whole entry): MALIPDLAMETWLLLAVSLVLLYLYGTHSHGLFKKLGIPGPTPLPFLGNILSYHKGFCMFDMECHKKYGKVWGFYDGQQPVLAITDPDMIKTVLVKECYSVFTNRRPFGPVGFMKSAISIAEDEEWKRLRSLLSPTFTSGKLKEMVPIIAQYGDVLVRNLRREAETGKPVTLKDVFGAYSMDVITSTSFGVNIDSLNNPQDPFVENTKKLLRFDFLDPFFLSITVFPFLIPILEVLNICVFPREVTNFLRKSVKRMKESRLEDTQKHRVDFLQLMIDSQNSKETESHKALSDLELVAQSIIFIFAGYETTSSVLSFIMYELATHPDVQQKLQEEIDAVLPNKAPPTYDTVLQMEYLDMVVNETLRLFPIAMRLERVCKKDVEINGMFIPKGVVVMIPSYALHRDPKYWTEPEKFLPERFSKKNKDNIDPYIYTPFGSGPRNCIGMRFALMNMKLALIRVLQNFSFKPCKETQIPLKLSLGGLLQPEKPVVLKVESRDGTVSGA
For the next series, the target named is CYP2C9 (Homo sapiens, UniProt P11712). In words: Inhibition of human CYP2C9 at 50 uM. The class given is ADME.
Sequence of CYP2C9 (P11712 whole entry): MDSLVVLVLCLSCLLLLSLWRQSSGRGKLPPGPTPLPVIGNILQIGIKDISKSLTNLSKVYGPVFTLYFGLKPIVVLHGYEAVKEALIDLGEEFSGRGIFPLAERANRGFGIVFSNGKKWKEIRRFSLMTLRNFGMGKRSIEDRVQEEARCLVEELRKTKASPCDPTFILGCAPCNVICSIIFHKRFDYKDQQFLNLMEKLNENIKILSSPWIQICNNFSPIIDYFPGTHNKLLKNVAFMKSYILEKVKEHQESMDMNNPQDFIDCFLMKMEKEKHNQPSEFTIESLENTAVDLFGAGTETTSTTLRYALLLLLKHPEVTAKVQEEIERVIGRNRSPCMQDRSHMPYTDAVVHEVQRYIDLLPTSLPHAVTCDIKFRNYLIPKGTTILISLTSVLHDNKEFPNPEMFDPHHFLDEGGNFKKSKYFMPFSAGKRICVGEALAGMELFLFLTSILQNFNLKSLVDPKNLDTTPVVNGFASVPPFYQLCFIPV
The target in a further series is CYP2C19 (Homo sapiens, UniProt P33261). In words: Inhibition of human CYP2C19 at 50 uM. The class given is ADME.
Sequence of CYP2C19 (P33261 whole entry): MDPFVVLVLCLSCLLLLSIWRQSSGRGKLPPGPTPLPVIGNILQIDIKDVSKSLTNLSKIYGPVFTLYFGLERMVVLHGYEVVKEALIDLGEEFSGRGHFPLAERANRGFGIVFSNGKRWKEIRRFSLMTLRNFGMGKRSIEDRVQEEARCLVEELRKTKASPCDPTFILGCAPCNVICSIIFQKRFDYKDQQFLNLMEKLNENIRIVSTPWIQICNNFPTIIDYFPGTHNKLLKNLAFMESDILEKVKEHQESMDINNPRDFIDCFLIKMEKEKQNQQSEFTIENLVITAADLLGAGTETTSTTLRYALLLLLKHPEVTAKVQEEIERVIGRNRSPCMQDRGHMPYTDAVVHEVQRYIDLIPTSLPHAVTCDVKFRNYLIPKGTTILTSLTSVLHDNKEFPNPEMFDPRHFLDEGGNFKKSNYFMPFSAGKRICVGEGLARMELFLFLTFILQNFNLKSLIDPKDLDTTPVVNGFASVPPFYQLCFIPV
Series [15] is described as follows: Drug level in NMRI mouse brain at 43.3 mg/kg, ip after 5 mins. The class given is ADME, organism-based. Also on record: dose 43.3 mg/kg, route intraperitoneal. Particulars: read-out: Drug uptake. An outline of the steps:
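NMRI mice are dosed ip at 43.3 mg/kg. Plasma and brain exposure are determined 5 min after dosing, and free brain concentration is reported.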

Converted amounts (≈) assume the structure as drawn. The source made the active and inactive calls. Bounds are passed on as bounds.

On to `CC(=O)N1CCCC1(Cc1ccc(S(C)(=O)=O)cc1)C(=O)OCc1ccccc1` (stereo in doubt; 13) [listing 1 of 2 here], for which the outcome in the series with Mus musculus [1], with Mus musculus [2] and in the series with Mus musculus [3] was inactive.
`CC(=O)N1CCCC1(Cc1ccccc1)C(=O)OCc1ccccc1` (single isomer, unassigned; (-)) returned a CL in series [4] of 392 µL/min/mg. Besides, in series [5], the IC50 was 50 µM.
Turning to `COc1ccc(CC2(C(=O)OCc3ccccc3)CCCN2C(C)=O)cc1` (centres undefined), the inhibition at 100 µM in series [6] was 59%. This compound returned a microsomal CLint in series [4] of 333 µL/min/mg. The compound further showed a solubility in series [7] of 10 µg/mL (≈ 27.2 µM). Further, the hepatocyte CLint in [8] stood at 23 µL/min/1e6 cells. Moreover, the IC50 in [5] was 0.4 µM.
On the same counts, the results for `CC(=O)N1CCCC1(Cc1ccc(C#N)cc1)C(=O)OCc1ccccc1` (centres undefined) are 31%, 123 µL/min/mg, 20 µg/mL (≈ 55.2 µM), 31 µL/min/1e6 cells and 0.16 µM.
On to `CS(=O)(=O)N1CCCC1(Cc1ccccc1)C(=O)OCc1ccccc1` (centres undefined), for which the inhibition at 100 µM in series [6] was below 20%. Further, the microsomal CLint in series [4] stood at 400 µL/min/mg. The compound further gave a solubility in [7] of 1 µg/mL (≈ 2.68 µM). For the same compound, the hepatocyte CLint in series [8] was determined as 23 µL/min/1e6 cells. Also, the IC50 in series [5] was found to be 1.6 µM.
`CC(=O)N1CCCC1(CC1CCCCC1)C(=O)OCc1ccccc1` (centres undefined): in series [6], the inhibition at 100 µM was 39%. Also, in [4], the microsomal CLint stood at 382 µL/min/mg. The solubility in series [7] came to 3 µg/mL (≈ 8.73 µM). Besides, in [5], the IC50 is 1 µM.
As for `CC(=O)N1CCCC1(Cc1ccc(S(C)(=O)=O)cc1)C(=O)OCc1ccccc1` (stereo in doubt; 13) [listing 2 of 2 here], the inhibition at 100 µM in [6] was 35%. The same compound displayed a microsomal CLint in series [4] of 16 µL/min/mg. In addition, in [9], the Cmax amounted to 457 ng/mL. Besides, the clearance in series [10] is 26 mL/min/kg. Also, in series [11], the half-life is 0.3 h. Besides, the Papp in [12] was found to be 31 ×10⁻⁶ cm/s. In addition, in series [7], the solubility stood at 500 µg/mL (≈ 1200 µM). Moreover, the AUC in [13] is 726 ng·h/mL. In addition, in series [14], the bioavailability was determined as 18%. This compound returned a hepatocyte CLint in [8] of 12 µL/min/1e6 cells. The inhibition at 50 µM against CYP2D6, against CYP3A4, against CYP2C9 and against CYP2C19 was below 30% throughout. For the same compound, the IC50 in series [5] was found to be 1 µM. The concentration at 5 min in series [15] came to 6 µM.
In the case of `CC(=O)N1CCCC1(Cc1ccc(F)c(C(F)(F)F)c1)C(=O)OCc1ccccc1` (centres undefined), the inhibition at 100 µM in [6] was 24%. Besides, the microsomal CLint in [4] is 356 µL/min/mg. This compound had a solubility in [7] of 0.5 µg/mL (≈ 1.18 µM). Further, in [8], the hepatocyte CLint is 20 µL/min/1e6 cells. Besides, the IC50 in series [5] stood at 0.06 µM.
For the compound `CC(=O)N1CCCC1(Cc1ccccc1)C(=O)OCc1ccccc1` (racemic), in [6], the “inhibition (INH)” value worked out at 44%. Further, the microsomal CLint in series [4] amounted to 385 µL/min/mg. Further, the concentration in series [9] peaked (Cmax) at 11.9 ng/mL. Also, in [10], the clearance was 61 mL/min/kg. In series [11], this compound showed a half-life of 2.4 h. In addition, the solubility in [7] worked out at 2 µg/mL (≈ 5.93 µM). This compound registered an AUC in series [13] of 8.6 ng·h/mL. In [14], this compound gave a bioavailability of 0.5%. In series [8], this compound came in with a hepatocyte CLint of 28 µL/min/1e6 cells. In series [5], the IC50 came out at 0.79 µM.
For `CC(=O)N1CCCC1(Cc1ccc(C(F)(F)F)cc1)C(=O)OCc1ccccc1` (centres undefined), the inhibition at 100 µM in series [6] is 53%. This compound yielded a microsomal CLint in series [4] of 128 µL/min/mg. The same compound registered a solubility in [7] of 2 µg/mL (≈ 4.93 µM). In series [8], this compound displayed a hepatocyte CLint of 20 µL/min/1e6 cells. The IC50 in [5] amounted to 0.63 µM.
Regarding `CC(=O)N1CCCC1(Cc1cccc(S(C)(=O)=O)c1)C(=O)OCc1ccccc1` (centres undefined), the inhibition at 100 µM in [6] worked out at 25%. The microsomal CLint in series [4] was determined as 107 µL/min/mg. In addition, the hepatocyte CLint in [8] was 24 µL/min/1e6 cells. Moreover, in [5], the IC50 stood at 0.25 µM.

By IC50 is commonly meant the midpoint of a concentration-inhibition curve. In general, inhibition refers to the relative decrease from the control value, in per cent. A word on the microsomal CLint: it is the capacity of the preparation to metabolise the compound, expressed as a volume cleared per time. The low end stands for slow turnover, the high end for rapid turnover. By solubility is commonly meant how much of the substance goes into solution per volume. In general, hepatocyte CLint refers to the rate of metabolic loss divided by the concentration. Higher therefore signals rapid turnover. For orientation: Cmax means the peak of the concentration-time curve. By clearance is commonly meant the rate of elimination divided by the concentration. Read a low clearance as a low capacity for elimination. Usually half-life stands for the time needed for the level to fall by half in the phase considered. In general, Papp refers to the rate of passage across a membrane or cell layer, normalised by area and donor concentration. One may read the AUC as the area under the concentration-time curve, a measure of exposure. A low value points to low exposure. A word on the bioavailability: it is the share of a dose that reaches the circulation, judged against a reference dose that is usually intravenous. The low end stands for poor availability, the high end for good availability.
